Test results reported in ChEMBL document CHEMBL3608276, “Phenolic Compounds from the Leaves and Twigs of Osteomeles schwerinae That Inhibit Rat Lens Aldose Reductase and Vessel Dilation in Zebrafish Larvae” (J Nat Prod, 2015).

Columns and labels:
[1] = molecular target: Aldo-keto reductase family 1 member B1 (Rattus norvegicus, UniProt P07943); assay: Inhibition of Sprague-Dawley rat lense aldose reductase using DL-glyceraldehyde as substrate by spectrofluorometric analysis
Summary of the method: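 Crude enzyme from lenses of 8-week-old Sprague–Dawley rats (100–150 g), homogenized in 135 mM Na,K-phosphate pH 7.0 with 0.5 mM PMSF and 10 mM 2-mercaptoethanol; 100000g supernatant used. Reaction in 135 mM phosphate pH 7.0, 100 mM Li2SO4, 0.03 mM NADPH, 1 mM DL-glyceraldehyde at 37 °C, NADPH-started, HCl-stopped. NADP converted with NaOH/imidazole at 60 °C 10 min; fluorescence ex 360/em 460 nm. IC50 from log-concentration regression of remaining activity; 100 μM cutoff.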

Danio rerio [2] = species on record: Danio rerio; assay: Toxicity in zebrafish embryo up to 20 uM; assay type: organism-based; settings: in vivo
Danio rerio [3] = species on record: Danio rerio; assay: Reduction of high glucose-induced dilation of hyaloid-retinal vessel in flk:EGFP transgenic zebrafish embryo at 10 uM treated for day 3 to 6 postfertilization measured on day 6 by stereomicroscopic analysis relative to control; assay type: functional; design: scale not given: the % may be the effect or the level left
Summary of the method: (§1)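 flk:EGFP embryos, five per well at 3 dpf in egg water with 130 mM glucose, exposed to compound 3–6 dpf. Fixed in 4% paraformaldehyde at 6 dpf, lenses with vessels isolated by 3% trypsin (0.2 M Tris-HCl pH 7.8) 80 min at 37 °C. Hyaloid vessel diameter near the optic disc measured three times per lens, 10 larvae per group, triplicate; mean ± SEM, ANOVA/Dunnett versus high-glucose group.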

Danio rerio [4] = species on record: Danio rerio; assay: Reduction of high glucose-induced dilation of hyaloid-retinal vessels in flk:EGFP transgenic zebrafish embryo at 20 uM treated for day 3 to 6 postfertilization measured on day 6 by stereomicroscopic analysis relative to control; assay type: functional; design: scale not given: the % may be the effect or the level left; summary of the method: as §1

| Structure (SMILES) | IC50 [1] [µM] | Activity (Danio rerio [2]) | Activity (Danio rerio [3]) [%] | Activity (Danio rerio [4]) [%] |
| --- | --- | --- | --- | --- |
| COc1cc([C@H]2O[C@H](c3cc(OC)c(O)c(OC)c3)[C@@H](CO[C@@H]3O[C@@H](C)[C@H](O)[C@@H](O)[C@H]3O)[C@@H]2CO)cc(OC)c1O | > 100 | – | – | – |
| O=C(O)CC1(CC(=O)O)CCCC1 | 28.7 | – | – | – |
| COc1cc([C@H]2O[C@H](c3cc(OC)c(O)c(OC)c3)[C@@H](CO)[C@@H]2CO)cc(OC)c1O [HUAZHONGILEXIN] | > 100 | – | – | – |
| COc1cc(O)cc(-c2ccc(O)c(O)c2)c1 | 13.8 | Non-toxic | 95 | 99 |

These reach a lower IC50 [1]. Values come first.

| IC50 [1] [µM] | Structure (SMILES) | Activity (Danio rerio [2]) | Activity (Danio rerio [3]) [%] | Activity (Danio rerio [4]) [%] |
| --- | --- | --- | --- | --- |
| 5.6 | COc1cc(O[C@@H]2O[C@H](CO)[C@@H](O)[C@H](O)[C@H]2O)cc(-c2ccc(O)c(O)c2)c1 | Non-toxic | – | – |
| 3.8 | COc1cc(OC)cc(-c2ccc(O)c(O[C@@H]3O[C@H](CO)[C@@H](O)[C@H](O)[C@H]3O)c2)c1 | Non-toxic | – | – |
